In ChEMBL document CHEMBL1153412, “Synthesis and anti-hepatitis B virus activities of Matijing-Su derivatives” (Bioorg Med Chem, 2009):
Active and inactive are the calls of the source. No cut-off for these calls is given here. Square brackets hold non-standard residues; d marks the D form. Peptide text beside a SMILES is read from it. * marks the point of attachment. Phe(4-NO2) = N[C@@H](Cc1ccc([N+](=O)[O-])cc1)C(=O)O; Phe(4-NH2) = Nc1ccc(C[C@H](N)C(=O)O)cc1; Propionyl = CCC(=O)*; Bz = O=C(c1ccccc1)*

Key:
[1] = Cytotoxicity against human HepG2(2.2.15) cells treated for 9 days measured after 24 hrs of last treatment by neutral red uptake assay; type: cell-based; conditions: read-out: TC50
Method in brief: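 Confluent 2.2.15 cells treated as for the antiviral assay, 0.2 mL medium per well, with untreated control wells on each plate. Neutral red dye uptake read as absorbance at 510 nm relative to untreated cells, 24 h after day 9 of treatment.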

Hepatitis B virus [2] = assay: Antiviral activity against HBV in human HepG2(2.2.15) cells assessed as inhibition of HBeAg production after 9 days by enzyme immunoassay; type: functional, organism-based
Method in brief: (§1)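 2.2.15 cells seeded at 1.0 × 10⁵ cells/mL in MEM with 10% FBS for 24 h. After attachment, exposed to 50, 25 or 12.25 µg/mL in fresh DMEM, 4 wells per concentration, for 9 d, with medium changed every 3 d. Supernatant HBsAg and HBeAg measured by semiquantitative EIA kits on days 6 and 9. Untreated cells as control. Run twice.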

Hepatitis B virus [3] = assay: Antiviral activity against HBV in human HepG2(2.2.15) cells assessed as inhibition of HBsAg production after 9 days by enzyme immunoassay; type: functional, organism-based; method in brief: as §1
Hepatitis B virus [4] = assay: Antiviral activity against HBV in human HepG2(2.2.15) cells assessed as inhibition of viral genome replication after 9 days by Southern blot hybridization; type: functional, organism-based; conditions: HepG2 2.2.15, 216 h
Method in brief: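 Confluent 2.2.15 cultures in RPMI 1640 with 2% FBS received daily doses, with medium and drug renewed each day. Intracellular HBV DNA quantified by Southern blot hybridization. IC50 calculated by […].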

[5] = Selectivity index, ratio of TC50 for human HepG2(2.2.15) cells to IC50 for HBV

Which results are given for Cc1ccc(C(=O)N[C@@H](Cc2ccccc2)C(=O)N[C@H](CO)Cc2ccccc2)cc1?
CC50 at 216 h [1]: 1860 µM; Activity (Hepatitis B virus [2]): inactive; Activity (Hepatitis B virus [3]): inactive

With Cc1cccc(C(=O)N[C@@H](Cc2ccccc2)C(=O)N[C@H](CO)Cc2ccccc2)c1 as the compound, how does the CC50 at 216 h [1] read?
The CC50 at 216 h was 185 µM.

What about the IC50 (Hepatitis B virus [4]) of the same compound?
Its IC50 is 60.5 µM.

What about the Activity (Hepatitis B virus [2]) of the same compound?
Its Activity is “inactive”.

What about the Activity (Hepatitis B virus [3]) of the same compound?
Its Activity is “inactive”.

What about the “Selectivity Index” value [5] of the same compound?
Its value is 3.06.

With O=C(N[C@@H](Cc1ccccc1)C(=O)N[C@@H](Cc1ccccc1)C(=O)O)c1ccccc1 (Bz-Phe-Phe-OH) as the compound, how does the CC50 at 216 h [1] read?
The CC50 at 216 h was 313 µM.

What about the IC50 (Hepatitis B virus [4]) of the same compound?
Its IC50 is 25.4 µM.

And the Activity (Hepatitis B virus [2])?
Its Activity is “inactive”.

And the Activity (Hepatitis B virus [3])?
The Activity was “inactive”.

What about the “Selectivity Index” value [5] of the same compound?
Its value is 12.36.

With O=C(N[C@@H](Cc1ccccc1)C(=O)N[C@H](CO)Cc1ccc([N+](=O)[O-])cc1)c1ccccc1 as the compound, how does the CC50 at 216 h [1] read?
Its CC50 at 216 h is 117 µM.

And the Activity (Hepatitis B virus [2])?
The Activity was “inactive”.

And the Activity (Hepatitis B virus [3])?
Its Activity is “inactive”.

For CC(=O)Nc1ccc(C[C@@H](CO)NC(=O)[C@H](Cc2ccccc2)NC(=O)c2ccccc2)cc1, which CC50 at 216 h [1] is on record?
Its CC50 at 216 h is 164 µM.

What about the Activity (Hepatitis B virus [2]) of the same compound?
The Activity was “inactive”.

And the Activity (Hepatitis B virus [3])?
The Activity was “inactive”.

Which Activity (Hepatitis B virus [2]) does the source give for CC(=O)Nc1ccc(C[C@H](NC(=O)[C@H](Cc2ccccc2)NC(=O)c2ccccc2)C(=O)O)cc1 (Bz-Phe-[Phe(4-NH2)](Ac)-OH) here?
Its Activity is “inactive”.

And the Activity (Hepatitis B virus [3])?
Its Activity is “inactive”.

What does the source list for Nc1ccn([C@@H]2CS[C@H](CO)O2)c(=O)n1 [LAMIVUDINE]?
CC50 at 216 h [1]: 3430 µM; IC50 (Hepatitis B virus [4]): 82.4 µM; Selectivity Index [5]: 41.59

Which CC50 at 216 h [1] does the source give for CC(=O)Nc1ccc(C[C@H](NC(=O)c2ccccc2)C(=O)N[C@H](CO)Cc2ccccc2)cc1 here?
Its CC50 at 216 h is 93.8 µM.

What about the IC50 (Hepatitis B virus [4]) of the same compound?
The IC50 was 3.94 µM.

What about the Activity (Hepatitis B virus [2]) of the same compound?
Its Activity is “inactive”.

And the Activity (Hepatitis B virus [3])?
Its Activity is “inactive”.

And the “Selectivity Index” value [5]?
The value was 23.82.

For O=C(N[C@@H](Cc1ccc([N+](=O)[O-])cc1)C(=O)N[C@H](CO)Cc1ccccc1)c1ccccc1, which CC50 at 216 h [1] is on record?
Its CC50 at 216 h is 119 µM.

What about the Activity (Hepatitis B virus [2]) of the same compound?
Its Activity is “inactive”.

What about the Activity (Hepatitis B virus [3]) of the same compound?
Its Activity is “inactive”.

For O=C(N[C@@H](Cc1ccccc1)C(=O)N[C@@H](Cc1ccc(O)cc1)C(=O)O)c1ccccc1 (Bz-Phe-Tyr-OH), which Activity (Hepatitis B virus [2]) is on record?
The Activity was “inactive”.

And the Activity (Hepatitis B virus [3])?
Its Activity is “inactive”.

With O=C(N[C@@H](Cc1ccccc1)C(=O)N[C@H](CO)Cc1ccccc1)c1ccccc1 as the compound, how does the CC50 at 216 h [1] read?
Its CC50 at 216 h is 574 µM.

What about the Activity (Hepatitis B virus [2]) of the same compound?
Its Activity is “inactive”.

And the Activity (Hepatitis B virus [3])?
The Activity was “inactive”.

For O=C(N[C@@H](Cc1ccccc1)C(=O)N[C@H](CO)Cc1ccccc1)c1ccccc1Cl, which CC50 at 216 h [1] is on record?
The CC50 at 216 h was 382 µM.

And the Activity (Hepatitis B virus [2])?
The Activity was “inactive”.

And the Activity (Hepatitis B virus [3])?
The Activity was “inactive”.

For O=C(N[C@@H](Cc1ccc([N+](=O)[O-])cc1)C(=O)N[C@@H](Cc1ccccc1)C(=O)O)c1ccccc1 (Bz-[Phe(4-NO2)]-Phe-OH), which CC50 at 216 h [1] is on record?
The CC50 at 216 h was 841 µM.

What about the IC50 (Hepatitis B virus [4]) of the same compound?
The IC50 was 54.2 µM.

What about the Activity (Hepatitis B virus [2]) of the same compound?
The Activity was “inactive”.

What about the Activity (Hepatitis B virus [3]) of the same compound?
The Activity was “inactive”.

And the “Selectivity Index” value [5]?
The value was 15.52.

With CCC(=O)Nc1ccc(C[C@H](NC(=O)[C@H](Cc2ccccc2)NC(=O)c2ccccc2)C(=O)O)cc1 (Bz-Phe-[Phe(4-NH2)](Propionyl)-OH) as the compound, how does the CC50 at 216 h [1] read?
Its CC50 at 216 h is 1150 µM.

And the Activity (Hepatitis B virus [2])?
Its Activity is “inactive”.

What about the Activity (Hepatitis B virus [3]) of the same compound?
Its Activity is “inactive”.

With O=C(N[C@@H](Cc1ccccc1)C(=O)N[C@H](CO)Cc1ccccc1)c1ccc(Cl)cc1 as the compound, how does the CC50 at 216 h [1] read?
Its CC50 at 216 h is 65.8 µM.

And the IC50 (Hepatitis B virus [4])?
Its IC50 is 2.33 µM.

What about the Activity (Hepatitis B virus [2]) of the same compound?
The Activity was “inactive”.

And the Activity (Hepatitis B virus [3])?
The Activity was “inactive”.

And the “Selectivity Index” value [5]?
Its value is 28.29.
